Assay outcomes as filed in PubChem.
The list is not random: actives were taken first. Their share in the collection is about 0.7%.
procasp3 activ: procaspase-3 (human) activation | recombinant procaspase-3 D3A, Ac-DEVD-pNA absorbance 405 nm | activation, % at 8.5 µM | 330,000 compounds, 0.11% hits | AID 463141;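 active means activation above the mean of all tested compounds plus 3 SD, cut at about 21% in these data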
Target sequence (P42574 whole entry D9A/D28A/D175A): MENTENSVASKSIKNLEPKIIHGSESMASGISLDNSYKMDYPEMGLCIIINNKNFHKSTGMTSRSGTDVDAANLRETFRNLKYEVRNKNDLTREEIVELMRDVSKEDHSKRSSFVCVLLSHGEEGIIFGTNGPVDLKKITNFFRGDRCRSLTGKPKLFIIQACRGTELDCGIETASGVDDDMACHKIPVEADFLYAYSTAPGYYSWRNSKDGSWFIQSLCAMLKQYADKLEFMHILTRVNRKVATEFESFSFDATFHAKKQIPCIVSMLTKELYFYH
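Assay system – Procaspase-3 D3A mutant · Benchmarks – DMSO low control, extra-enzyme high control · Technique – 405 nm absorbance of p-nitroaniline, reads at 0 and 120 min · Doses – 8.5 µM nominal · Measure – % activation between DMSO and enzyme-spiked controls · Also added – Ac-DEVD-pNA chromogenic peptide substrate · Schedule – 1 h compound preincubation, 2 h substrate hydrolysis at 25 °C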
procasp7 counter: counter-screen for procaspase-3 activators: activators of human procaspase-7. recombinant procaspase-7, Ac-DEVD-pNA absorbance 405 nm; D23A/D198A/D206A triple mutant, cannot self-cleave; scale: DMSO 0, 5 µM enzyme 100. activation, % at 8.5 µM. 330,000 compounds, 0.093% hits. AID 463210;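 active means percent activation above the screen-wide mean plus 3 SD, cut at about 25% in these data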
Target sequence (P55210 whole entry D23A/D198A/D206A): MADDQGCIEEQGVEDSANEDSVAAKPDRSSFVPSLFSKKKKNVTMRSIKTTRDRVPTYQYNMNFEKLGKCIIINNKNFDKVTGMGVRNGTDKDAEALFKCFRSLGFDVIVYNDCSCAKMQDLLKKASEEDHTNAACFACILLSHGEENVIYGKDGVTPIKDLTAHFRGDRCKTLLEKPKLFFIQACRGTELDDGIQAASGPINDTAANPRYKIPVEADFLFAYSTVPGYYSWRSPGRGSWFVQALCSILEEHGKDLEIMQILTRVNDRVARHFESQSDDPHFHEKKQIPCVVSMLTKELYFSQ
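System: Procaspase-7 triple mutant (PC-7 D3A); measure: % activation from two-timepoint absorbance difference, scaled to controls; times: 1 h compound preincubation, 2 h substrate cleavage, 25 °C; also added: Ac-DEVD-pNA substrate, 400 µM as added; measured by: Epi-absorbance of released pNA at 405 nm, two timepoints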
FXN GAA850 act: frataxin GAA850 promoter activation | HEK293 lucGAA850 FXN promoter luciferase reporter, 24 h; percent of 10 µM SAHA response | activation, % at 6 µM | 360,000 compounds, 0.56% hits | AID 540364;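 active means activation above the average of all compounds screened plus 3 SD, cutoff fixed separately per campaign, cut at about 7.5% in these data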
GAA30 counter: activates GAA30 frataxin promoter, counter-screen for GAA850 activators. shares compounds with FXN GAA850 act. HEK293 lucGAA30 FXN promoter luciferase, 24 h; DMSO = 0%, 5 µM ipriflavone = 100%. activation, % at 6 µM. 1,900 compounds, 66% hits. AID 588350;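 active means mean activation above the mean of solvent-only control wells plus 3 SD, cut at about 22% in these data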;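 further: counterscreen of GAA850 promoter hits where activity marks nonselective or luminescence artifacts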
GAA850 confirm: confirmation of GAA850 frataxin (FXN) promoter activators | shares compounds with FXN GAA850 act | HEK293 lucGAA850 FXN promoter luciferase reporter, 24 h; 100% = activation by SAHA | activation, % at 6 µM | 1,900 compounds, 86% hits;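 active means mean activation above a set limit taken from the primary screen, cut at about 8% in these data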
Numbers stand for hits; 0 = inactive; - = no result given.

SMILES	procasp3 activ	procasp7 counter	FXN GAA850 act	GAA30 counter	GAA850 confirm
c1cncc(CNc2cccc(-c3nc4ccccc4[nH]3)c2)c1	0	0	8.5	89.3	28.1
COc1ccc(CCC(=O)N2CCCC(Nc3ccccc3)C2)cc1OC (stereo unspecified)	0	0	0	-	-
O=C(Cn1ccc(NC(=O)OCc2ccccc2)nc1=O)NCc1ccc2[nH]ccc2c1	0	0	0	-	-
c1ccc(NCc2cccnc2)cc1	0	0	0	-	-
Cc1ccccc1C(=O)Nc1ccnn1C1CCN(C(=O)c2ccoc2)CC1	0	0	0	-	-
O=C(Nc1ccc(Oc2ccc(NC(=O)Nc3ccccc3Cl)cc2)cc1)Nc1ccccc1Cl	0	0	0	-	-
CC(C)(C)c1csc(NC(=O)CS(=O)(=O)c2ccccc2)n1	0	0	7.9	51	15
Cn1c2ccccc2c(=O)c2cc(C#Cc3cccc(N)c3)ccc21	0	0	0	-	-
CCCc1cc(C(=O)Nc2cccnc2Cl)no1	0	0	0	-	-
CC(CN1C(C)CCCC1C)OC(=O)c1ccccc1F (stereo unspecified)	0	0	0	-	-
c1cn2c(Nc3ccc4c(c3)OCCO4)c(-c3ccc(N4CCOCC4)cc3)nc2cn1	0	0	8.8	56	18
Cc1ccc(-c2nn(-c3ccccc3)cc2/C=N/NS(=O)(=O)c2ccccc2)cc1	0	0	8.4	81	23
Cc1ccc(CNS(=O)(=O)c2cc3c4c(c2)C(C)C(=O)N4CCC3)cc1 (stereo unspecified)	0	0	0	-	-
COC(=O)c1c(NC(=O)CN2CCC3(O)CCCCC3C2c2ccc(OC)cc2OC)sc(C)c1C (stereo unspecified)	0	0	10	26	0
CN1CCN(S(=O)(=O)c2ccc(-c3ccc(Cl)cc3)cc2)CC1	0	0	13.1	45.6	12.8
CN(Cc1ccccc1)c1nc(N)c([N+](=O)[O-])c(NCc2ccccc2)n1	0	0	7.7	35	12
O=S(=O)(NCC(c1ccccc1)N1CCC(O)CC1)c1ccc(Cl)cc1 (stereo unspecified)	0	0	0	-	-
O=c1oc(-c2cccs2)nc2sc3c(c12)CCC3	0	0	0	-	-
COc1cccc(C(=O)c2sc(NC(C)C)nc2N)c1	0	0	12	69	89
CSC[C@H]1CN(c2ccc(Br)cc2)C(=O)[C@@H]1CC(=O)Nc1ccc(Br)cc1	-	-	0	-	-
COCCn1c(SCC(=O)NC2CCCC(C)C2C)nc2ccccc2c1=O (stereo unspecified)	-	-	0	-	-
CNC[C@H](O)c1cccc(O)c1	0	0	0	-	-
COc1cccc(CNC23CC4CC(CC(C4)C2)C3)c1OCc1ccccc1	0	0	0	-	-
CN(C)C(=O)CCc1ccc2c3c([nH]c2c1)[C@]1(CCC2CCCC2)[C@@H](C(=O)N2CCOCC2)C[C@H](CC(=O)NC(C)(C)C)C(=O)N1CC3	0	0	0	-	-
Cc1cccc(/C=C/c2nc3ccccc3c(=O)[nH]2)c1	0	0	0	-	-
SMILES	procasp3 activ	procasp7 counter	FXN GAA850 act	GAA30 counter	GAA850 confirm
Cc1cccc(-c2nc(CN3CCCC(C(=O)NC4CCC(C)CC4)C3)c(C)o2)c1 (stereo unspecified)	0	0	0	-	-
CCN(CC(O)c1cccc(O)c1)C(=O)C12CC3CC(CC(C3)C1)C2 (stereo unspecified)	0	0	19	33	23
CC(C)CNC(=O)C1CCN(S(=O)(=O)c2ccc3c(c2)OCCO3)CC1	0	0	0	-	-
COc1ccc([C@@H]2[C@@H]3C(=O)N(C(C)(C)C)C(=O)[C@@H]3[C@]3(Cc4ccc(Cl)cc4)C(=O)N(c4cccc(C)c4)C(=O)N23)cc1	0	0	0	-	-
CC(=NNC(=S)Nc1ccccc1)c1ccccn1	-	-	0	-	-
COc1ccccc1Oc1ccc(N/C=C/C(=O)c2ccc(C)o2)cc1	0	0	0	-	-
COC(=O)c1cccc(NC(=O)CCc2c(C)noc2C)c1	0	0	0	-	-
O=C1[C@H]2[C@@H](c3ccc(F)cc3)N3C(=O)N(c4ccc(Br)cc4)C(=O)[C@@]3(Cc3ccccc3)[C@H]2C(=O)N1C1CCCCC1	0	0	9.1	0	0
Cc1c(C=NCCOCc2ccccc2)cnn1C	0	0	10	0	9.0
CC(=O)OC1CCC2(C)C(COc3ccc4ccc(=O)oc4c3)C(C)(O)CCC2C1(C)C (stereo unspecified)	0	0	12	0	17
Cc1ccc2c(CN3CCC(C)CC3)cc(=O)oc2c1	0	0	8.6	125	46
CCOc1ccc(CN2CCN(CCCc3ccccc3)CC2CCO)cc1 (stereo unspecified)	0	0	0	-	-
CC(=O)Nc1ccccc1NC(=O)C/C(C)=N/NC(=O)c1ccccn1	0	0	0	-	-
Cc1ccc(S(=O)(=O)N/N=C\c2cn(-c3ccccc3)nc2-c2ccccc2)cc1	0	0	0	-	-
COc1ccc(/C=C/C(=O)NNC(=O)C(C)Oc2ccccc2F)cc1OC (stereo unspecified)	0	0	0	-	-
COC(=O)c1c(C)[nH]c(C(=O)CC#N)c1C	0	0	0	-	-
C=CCNc1nc2c(c(=O)n(C)c(=O)n2C)n1Cc1ccc(F)cc1	0	0	11	0	0
Cc1ccc(C(=O)N2CCCc3ccccc32)c(F)c1F	0	0	0	-	-
COc1ccc(-c2csc(NCCc3nc4cc(C(=O)NCCCO)ccc4n3Cc3ccc(C)cc3)n2)cc1	0	0	0	-	-
O=C(/C=C/c1ccc(O)c(O)c1)OCCc1ccccc1	0	0	16	31	23
Cc1ccc(C(=O)Nc2cnc3ccccn3c2=O)cc1	0	0	8.3	100.3	30.8
CCN(CC)CCNC(=O)CCN1N=C(c2ccccc2)CCC1=O	0	0	0	-	-
C(=N\N=C\c1cccnc1)/c1cccnc1	0	0	0	-	-
O=c1cc(-c2ccccc2)oc2ccccc12	0	0	0	-	-
NC(=S)NN=C1c2ccccc2-c2cc(Br)ccc21	-	-	11	0	14
SMILES	procasp3 activ	procasp7 counter	FXN GAA850 act	GAA30 counter	GAA850 confirm
COCc1cccc(-c2csc(C(C)(NC(C)=O)c3ccc(OC)cc3)n2)c1 (stereo unspecified)	-	-	0	-	-
CCN(CC)S(=O)(=O)c1cc(NC(=O)CSc2nc3c(cc2C#N)C(=O)CC(C)(C)C3)ccc1C	0	0	10	0	0
O=C(C1Cc2ccccc2CN1S(=O)(=O)c1ccc(F)cc1)N1CCCCCC1 (stereo unspecified)	0	0	0	-	-
O=C(/C=C/c1cccs1)Nc1ccc(N2CCOCC2)c(S(=O)(=O)Nc2ccccc2Cl)c1	0	0	0	-	-
CC(C)(C)c1ccc(Cn2nnc3c(=O)[nH]c(C4CCN(C(=O)Cc5cccs5)CC4)nc32)cc1	0	0	8.3	0	10
Cc1ccc2ncc(NC(=O)c3ccc(F)cc3)c(=O)n2c1	0	0	0	-	-
CCC1(C(=O)OC)CCc2c(cc(OC)c3ccccc23)C1=O (stereo unspecified)	0	0	0	-	-
